{"source": "ChEMBL document CHEMBL1126909", "about": "“Synthesis and pharmacological examination of benzofuran, indan, and tetralin analogues of 3,4-(methylenedioxy)amphetamine” (J Med Chem, 1993)", "type_in_all_cases": "functional", "key": {"Rattus norvegicus [1]": {"organism": "Rattus norvegicus", "test": "Tested for drug-discrimination stimulus effect in 3-trained rats"}, "Rattus norvegicus [2]": {"organism": "Rattus norvegicus", "test": "Inhibitory concentration against [3H]- NE uptake in crude rat synaptosomes", "settings": "Brain", "how_it_was_run": "(§1)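 Crude synaptosomes from male Sprague-Dawley rat tissue homogenised in ice-cold isotonic sucrose. Preincubated 5 min at 37 °C under aeration with pargyline (final 100 μM), then chilled. Tritiated transmitter added at 10 nM final and uptake run 5 min at 37 °C. Catecholamine buffer had 0.06 mM ascorbate. Filtered and counted by scintillation. 9–10 concentrations in triplicate, 3–4 experiments, four-parameter logistic fit for IC50 ± SEM.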"}, "Rattus norvegicus [3]": {"organism": "Rattus norvegicus", "test": "Inhibitory concentration against [3H]- DA uptake in crude rat synaptosomes", "settings": "Brain", "how_it_was_run": "as §1"}, "Rattus norvegicus [4]": {"organism": "Rattus norvegicus", "test": "Inhibitory concentration against [3H]- 5-HT uptake in crude rat synaptosomes", "settings": "Brain", "how_it_was_run": "as §1"}, "Rattus norvegicus [5]": {"organism": "Rattus norvegicus", "test": "Tested for drug-discrimination stimulus effect in S-1c trained rats", "how_it_was_run": "(§2)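 Male Sprague-Dawley rats (175–200 g) held at about 80% of free-feeding weight were trained on two levers to tell (S)-1c·HCl 1.75 mg/kg from saline. Test drugs were given in 0.9% saline, ip, 30 min before sessions run under extinction. A session ended at 50 presses on one lever, or was scored disrupted if not done within 5 min. %SDL counts nondisrupted rats. ED50 and 95% CI were derived by Litchfield–Wilcoxon.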"}, "Rattus norvegicus [6]": {"test_system": "Rattus norvegicus", "test": "Percentage of nondisrupted animals selecting drug liver in 3 trained at 0.429 mg/kg; SDL", "how_it_was_run": "(§3)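 Rats and training are as above: male Sprague-Dawley, food-restricted, with training doses per drug group. Test drug was given ip in saline 30 min before extinction sessions. %SDL is the share of nondisrupted rats reaching 50 presses on the drug lever. A rat not completing 50 presses in 5 min was scored as disrupted.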"}, "Rattus norvegicus [7]": {"test_system": "Rattus norvegicus", "test": "Percentage of nondisrupted animals selecting drug liver in S-1c trained at 0.429 mg/kg; SDL"}, "Rattus norvegicus [8]": {"test_system": "Rattus norvegicus", "test": "Number of animals tested to that of number of animals disrupted in 3 trained at 0.108 mg/kg; Number of animals tested=8", "how_it_was_run": "(§4)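 Drug-discrimination rats were male Sprague-Dawley, 175–200 g, kept at about 80% of free-feeding weight. They were trained against saline on (S)-1c·HCl 1.75 mg/kg, 3·HCl 1.71 mg/kg or (S)-amphetamine sulfate 1 mg/kg. Test drug was given ip in 0.9% saline at 1 mL/kg, 30 min before sessions run under extinction. A session ended at 50 presses on one lever; failing 50 presses within 5 min was scored as disrupted.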"}, "Rattus norvegicus [9]": {"test_system": "Rattus norvegicus", "test": "Number of animals tested to that of number of animals disrupted in 3 trained at 0.643 mg/kg; Number of animals tested=12", "how_it_was_run": "as §4"}, "Rattus norvegicus [10]": {"test_system": "Rattus norvegicus", "test": "Number of animals tested to that of number of animals disrupted in S-1c trained at 0.429 mg/kg; Number of animals tested=11", "how_it_was_run": "as §4"}, "Rattus norvegicus [11]": {"test_system": "Rattus norvegicus", "test": "Percentage of nondisrupted animals selecting drug liver in S-1c trained at 0.643 mg/kg; SDL"}, "Rattus norvegicus [12]": {"test_system": "Rattus norvegicus", "test": "Tested for drug-discrimination stimulus effect at 0.215 mg/kg; 0.31-0.74"}, "Rattus norvegicus [13]": {"test_system": "Rattus norvegicus", "test": "Number of animals tested to that of number of animals disrupted in S-1c trained at 0.643 mg/kg; Number of animals tested=10", "how_it_was_run": "as §4"}, "Rattus norvegicus [14]": {"test_system": "Rattus norvegicus", "test": "Number of animals tested to that of number of animals disrupted in 3 trained at 0.215 mg/kg; Number of animals tested=11", "how_it_was_run": "as §4"}, "Rattus norvegicus [15]": {"test_system": "Rattus norvegicus", "test": "Number of animals tested to that of number of animals disrupted in S-1c trained at 0.215 mg/kg; Number of animals tested=10", "how_it_was_run": "as §4"}, "Rattus norvegicus [16]": {"test_system": "Rattus norvegicus", "test": "Number of animals tested to that of number of animals disrupted in 3 trained at 0.857 mg/kg; Number of animals tested=11", "how_it_was_run": "as §4"}, "Rattus norvegicus [17]": {"test_system": "Rattus norvegicus", "test": "Percentage of nondisrupted animals selecting drug liver in S-1c trained at 0.857 mg/kg; SDL"}, "Rattus norvegicus [18]": {"organism": "Rattus norvegicus", "test": "Inhibitory concentration against [3H]- DA uptake, p<0.0001"}, "Rattus norvegicus [19]": {"test_system": "Rattus norvegicus", "test": "Number of animals tested to that of number of animals disrupted in 3 trained at 0.429 mg/kg; Number of animals tested=12", "how_it_was_run": "as §4"}, "Rattus norvegicus [20]": {"test_system": "Rattus norvegicus", "test": "Percentage of nondisrupted animals selecting drug liver in 3 trained at 0.643 mg/kg; SDL", "how_it_was_run": "as §3"}, "Rattus norvegicus [21]": {"test_system": "Rattus norvegicus", "test": "Number of animals tested to that of number of animals disrupted in 3 trained at 1.286 mg/kg; Number of animals tested=8", "how_it_was_run": "as §4"}, "Rattus norvegicus [22]": {"test_system": "Rattus norvegicus", "test": "Percentage of nondisrupted animals selecting drug liver in 3 trained at 0.857 mg/kg; SDL", "how_it_was_run": "as §3"}, "Rattus norvegicus [23]": {"test_system": "Rattus norvegicus", "test": "Tested for drug-discrimination stimulus effect at 0.429 mg/kg; 0.24-0.57", "how_it_was_run": "as §2"}, "Rattus norvegicus [24]": {"test_system": "Rattus norvegicus", "test": "Percentage of nondisrupted animals selecting drug liver in 3 trained at 1.286 mg/kg; SDL", "how_it_was_run": "as §3"}, "Rattus norvegicus [25]": {"test_system": "Rattus norvegicus", "test": "Percentage of nondisrupted animals selecting drug liver in 3 trained at 0.108 mg/kg; SDL", "how_it_was_run": "as §3"}, "Rattus norvegicus [26]": {"test_system": "Rattus norvegicus", "test": "Percentage of nondisrupted animals selecting drug liver in 3 trained at 0.215 mg/kg; SDL", "how_it_was_run": "as §3"}, "Rattus norvegicus [27]": {"test_system": "Rattus norvegicus", "test": "Number of animals tested to that of number of animals disrupted in S-1c trained at 0.857 mg/kg; Number of animals tested=10", "how_it_was_run": "as §4"}, "Rattus norvegicus [28]": {"test_system": "Rattus norvegicus", "test": "Percentage of nondisrupted animals selecting drug liver in S-1c trained at 0.215 mg/kg; SDL", "how_it_was_run": "as §3"}}}
{"compound": "COc1cc2c(cc1C)CC(N)C2", "note": "(stereo not given)", "values": [{"measurement": "ED50", "setting": "Rattus norvegicus [1]", "value": 0.56, "unit": "mg/kg"}]}
{"compound": "CC(N)Cc1ccc2c(c1)CCCC2", "note": "(stereo not given)", "values": [{"measurement": "IC50", "setting": "Rattus norvegicus [2]", "value": 3.37, "unit": "µM"}, {"measurement": "IC50", "setting": "Rattus norvegicus [3]", "value": 6.44, "unit": "µM"}, {"measurement": "IC50", "setting": "Rattus norvegicus [4]", "value": 0.121, "unit": "µM"}]}
{"compound": "CCC(Cc1ccc2c(c1)OCO2)NC", "note": "(stereo not given)", "values": [{"measurement": "ED50", "setting": "Rattus norvegicus [5]", "value": 0.79, "unit": "mg/kg"}]}
{"compound": "CC(N)Cc1ccc2c(c1)CCO2", "note": "(stereo not given)", "values": [{"measurement": "SDL", "setting": "Rattus norvegicus [6]", "value": 50, "unit": "%"}, {"measurement": "SDL", "setting": "Rattus norvegicus [7]", "value": 50, "unit": "%"}, {"measurement": "Activity", "setting": "Rattus norvegicus [8]", "value": 3}, {"measurement": "Activity", "setting": "Rattus norvegicus [9]", "value": 4}, {"measurement": "Activity", "setting": "Rattus norvegicus [10]", "value": 5}, {"measurement": "SDL", "setting": "Rattus norvegicus [11]", "value": 71, "unit": "%"}, {"measurement": "ED50", "setting": "Rattus norvegicus [12]", "value": 0.48, "unit": "mg/kg"}, {"measurement": "Activity", "setting": "Rattus norvegicus [13]", "value": 3}, {"measurement": "Activity", "setting": "Rattus norvegicus [14]", "value": 8}, {"measurement": "Activity", "setting": "Rattus norvegicus [15]", "value": 2}, {"measurement": "IC50", "setting": "Rattus norvegicus [2]", "value": 3.24, "unit": "µM"}, {"measurement": "Activity", "setting": "Rattus norvegicus [16]", "value": 4}, {"measurement": "SDL", "setting": "Rattus norvegicus [17]", "value": 100, "unit": "%"}, {"measurement": "IC50", "setting": "Rattus norvegicus [18]", "value": 7.09, "unit": "µM"}, {"measurement": "Activity", "setting": "Rattus norvegicus [19]", "value": 6}, {"measurement": "SDL", "setting": "Rattus norvegicus [20]", "value": 75, "unit": "%"}, {"measurement": "Activity", "setting": "Rattus norvegicus [21]", "value": 5}, {"measurement": "SDL", "setting": "Rattus norvegicus [22]", "value": 86, "unit": "%"}, {"measurement": "ED50", "setting": "Rattus norvegicus [23]", "value": 0.37, "unit": "mg/kg"}, {"measurement": "SDL", "setting": "Rattus norvegicus [24]", "value": 100, "unit": "%"}, {"measurement": "SDL", "setting": "Rattus norvegicus [25]", "value": 0, "unit": "%"}, {"measurement": "IC50", "setting": "Rattus norvegicus [4]", "value": 0.13, "unit": "µM"}, {"measurement": "SDL", "setting": "Rattus norvegicus [26]", "value": 33, "unit": "%"}, {"measurement": "Activity", "setting": "Rattus norvegicus [27]", "value": 4}, {"measurement": "SDL", "setting": "Rattus norvegicus [28]", "value": 25, "unit": "%"}]}
